# Test results published in ChEMBL document CHEMBL1687848, “In vitro effect of qnrA1, qnrB1, and qnrS1 genes on fluoroquinolone activity against isogenic Escherichia coli isolates with mutations in gyrA and parC” (2011).
# Key:
# Type in all cases: functional
# Escherichia coli [1] = test: Antibacterial activity against Escherichia coli ATCC 25922 expressing qnrB gene and pBK-QnrB1 by broth microdilution method
# Escherichia coli [2] = test: Antibacterial activity against Escherichia coli ATCC 25922 expressing qnrA gene and pBK-QnrA1 assessed as earliest time required to resistant colonies visible one step below mutant prevention concentration
# Escherichia coli [3] = test: Ratio of mutant prevention concentration to MIC for Escherichia coli ATCC 25922
# Summary of the method: (§1)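 MIC: broth microdilution per CLSI, in duplicate. The ratio is MPC over MIC. Strains are E. coli ATCC 25922 or its GyrA Ser83Leu gene-replacement mutant, with qnr genes on pBK-CMV introduced by electroporation.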
# Escherichia coli [4] = test: Ratio of mutant prevention concentration to MIC for qnrA gene expressing Escherichia coli ATCC 25922 harboring GyrA S83L mutant and pBK-QnrA1; summary of the method: as §1
# Escherichia coli [5] = test: Ratio of mutant prevention concentration to MIC for qnrB gene expressing Escherichia coli ATCC 25922 harboring GyrA S83L mutant and pBK-QnrB1; summary of the method: as §1
# Escherichia coli [6] = test: Antibacterial activity against qnrS gene expressing Escherichia coli ATCC 25922 harboring ParC S80R mutant and pBK-QnrS1 by broth microdilution method
# Escherichia coli [7] = test: Antibacterial activity against qnrB gene expressing Escherichia coli ATCC 25922 harboring GyrA S83L mutant and pBK-QnrB1 assessed as earliest time required to resistant colonies visible one step below mutant prevention concentration
# Escherichia coli [8] = test: Antibacterial activity against qnrB gene expressing Escherichia coli ATCC 25922 harboring GyrA S83L mutant and pBK-QnrB1 assessed as mutant prevention concentration
# Escherichia coli [9] = test: Antibacterial activity against qnrS gene expressing Escherichia coli ATCC 25922 harboring GyrA S83L mutant and pBK-QnrS1 assessed as resistant colonies recovered one step below mutant prevention concentration
# Summary of the method: (§2)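 Resistant colonies recovered from Mueller-Hinton plates one concentration step below the MPC for each fluoroquinolone were retested for MIC. Mutants taken from plated concentrations closest to the MPC had the QRDRs of gyrA and parC analysed.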
# Escherichia coli [10] = test: Antibacterial activity against qnrA gene expressing Escherichia coli ATCC 25922 harboring GyrA S83L mutant and pBK-QnrA1 by broth microdilution method
# Escherichia coli [11] = test: Ratio of mutant prevention concentration to MIC for Escherichia coli ATCC 25922 expressing qnrS gene and pBK-QnrS1; summary of the method: as §1
# Escherichia coli [12] = test: Antibacterial activity against Escherichia coli ATCC 25922 assessed as mutant prevention concentration
# Escherichia coli [13] = test: Ratio of mutant prevention concentration to MIC for Escherichia coli ATCC 25922 harboring GyrA S83L mutant; summary of the method: as §1
# Escherichia coli [14] = test: Antibacterial activity against Escherichia coli ATCC 25922 expressing qnrA gene and pBK-QnrA1 assessed as mutant prevention concentration
# Escherichia coli [15] = test: Antibacterial activity against qnrB gene expressing Escherichia coli ATCC 25922 harboring ParC S80R mutant and pBK-QnrB1 by broth microdilution method
# Escherichia coli [16] = test: Antibacterial activity against qnrA gene expressing Escherichia coli ATCC 25922 harboring GyrA S83L mutant and pBK-QnrA1 assessed as earliest time required to resistant colonies visible one step below mutant prevention concentration
# Escherichia coli [17] = test: Antibacterial activity against qnrB gene expressing Escherichia coli ATCC 25922 harboring GyrA S83L mutant and pBK-QnrB1 assessed as resistant colonies recovered one step below mutant prevention concentration; summary of the method: as §2
# Escherichia coli [18] = test: Antibacterial activity against Escherichia coli ATCC 25922 assessed as earliest time required to resistant colonies visible one step below mutant prevention concentration
# Escherichia coli [19] = test: Antibacterial activity against Escherichia coli ATCC 25922 by broth microdilution method
# Escherichia coli [20] = test: Antibacterial activity against qnrS gene expressing Escherichia coli ATCC 25922 harboring GyrA S83L mutant and pBK-QnrS1 assessed as mutant prevention concentration
# Escherichia coli [21] = test: Antibacterial activity against qnrB gene expressing Escherichia coli ATCC 25922 harboring ParC S80R mutant, ParC S80R mutant and pBK-QnrB1 by broth microdilution method
# Escherichia coli [22] = test: Antibacterial activity against qnrA gene expressing Escherichia coli ATCC 25922 harboring ParC S80R mutant and pBK-QnrA1 by broth microdilution method
# Escherichia coli [23] = test: Antibacterial activity against Escherichia coli ATCC 25922 expressing qnrB gene and pBK-QnrB1 assessed as earliest time required to resistant colonies visible one step below mutant prevention concentration
# Escherichia coli [24] = test: Ratio of mutant prevention concentration to MIC for Escherichia coli ATCC 25922 expressing qnrB gene and pBK-QnrB1; summary of the method: as §1
# Escherichia coli [25] = test: Antibacterial activity against Escherichia coli ATCC 25922 expressing qnrS gene and pBK-QnrS1 by broth microdilution method
# Escherichia coli [26] = test: Antibacterial activity against qnrS gene expressing Escherichia coli ATCC 25922 harboring GyrA S83L mutant and pBK-QnrS1 assessed as earliest time required to resistant colonies visible one step below mutant prevention concentration
# Escherichia coli [27] = test: Antibacterial activity against Escherichia coli ATCC 25922 expressing qnrA gene and pBK-QnrA1 assessed as resistant colonies recovered one step below mutant prevention concentration; summary of the method: as §2
# Escherichia coli [28] = test: Antibacterial activity against Escherichia coli ATCC 25922 expressing qnrS gene and pBK-QnrS1 assessed as resistant colonies recovered one step below mutant prevention concentration; summary of the method: as §2
# Escherichia coli [29] = test: Ratio of mutant prevention concentration to MIC for Escherichia coli ATCC 25922 expressing qnrA gene and pBK-QnrA1; summary of the method: as §1
# Escherichia coli [30] = test: Antibacterial activity against Escherichia coli ATCC 25922 expressing qnrB gene and pBK-QnrB1 assessed as mutant prevention concentration
# Escherichia coli [31] = test: Antibacterial activity against qnrA gene expressing Escherichia coli ATCC 25922 harboring GyrA S83L mutant and pBK-QnrA1 assessed as resistant colonies recovered one step below mutant prevention concentration; summary of the method: as §2
# Escherichia coli [32] = test: Antibacterial activity against qnrB gene expressing Escherichia coli ATCC 25922 harboring GyrA S83L mutant and pBK-QnrB1 by broth microdilution method
# Escherichia coli [33] = test: Antibacterial activity against qnrS gene expressing Escherichia coli ATCC 25922 harboring GyrA S83L mutant and pBK-QnrS1 by broth microdilution method
# Escherichia coli [34] = test: Antibacterial activity against Escherichia coli ATCC 25922 harboring GyrA S83L mutant assessed as earliest time required to resistant colonies visible one step below mutant prevention concentration
# Escherichia coli [35] = test: Antibacterial activity against qnrA gene expressing Escherichia coli ATCC 25922 harboring GyrA S83L mutant and pBK-QnrA1 assessed as mutant prevention concentration
# Escherichia coli [36] = test: Antibacterial activity against Escherichia coli ATCC 25922 expressing qnrB gene and pBK-QnrB1 assessed as resistant colonies recovered one step below mutant prevention concentration; summary of the method: as §2
# Escherichia coli [37] = test: Antibacterial activity against Escherichia coli ATCC 25922 assessed as resistant colonies recovered one step below mutant prevention concentration; summary of the method: as §2
smiles,measurement,setting,value
CCn1cc(C(=O)O)c(=O)c2cc(F)c(N3CCNCC3)cc21 [NORFLOXACIN],MBC,Escherichia coli [1],0.5 µg/mL
same,MIC,Escherichia coli [1],0.25 µg/mL
same,Time,Escherichia coli [2],24 h
same,Ratio,Escherichia coli [3],266.7
same,Ratio,Escherichia coli [4],16
same,Ratio,Escherichia coli [5],16
same,MBC,Escherichia coli [6],0.5 µg/mL
same,MIC,Escherichia coli [6],0.5 µg/mL
same,Time,Escherichia coli [7],24 h
same,Activity,Escherichia coli [8],16 µg/mL
same,MIC,Escherichia coli [9],2 µg/mL
same,MBC,Escherichia coli [10],2 µg/mL
same,MIC,Escherichia coli [10],2 µg/mL
same,Ratio,Escherichia coli [11],16
same,Activity,Escherichia coli [12],4 µg/mL
same,Ratio,Escherichia coli [13],32
same,Activity,Escherichia coli [14],8 µg/mL
same,MBC,Escherichia coli [15],0.5 µg/mL
same,MIC,Escherichia coli [15],0.5 µg/mL
same,Time,Escherichia coli [16],24 h
same,MIC,Escherichia coli [17],2 µg/mL
same,Time,Escherichia coli [18],48 h
same,MBC,Escherichia coli [19],0.03 µg/mL
same,MIC,Escherichia coli [19],0.015 µg/mL
same,Activity,Escherichia coli [20],32 µg/mL
same,MBC,Escherichia coli [21],4 µg/mL
same,MIC,Escherichia coli [21],4 µg/mL
same,MBC,Escherichia coli [22],2 µg/mL
same,MIC,Escherichia coli [22],0.5 µg/mL
same,Time,Escherichia coli [23],48 h
same,Ratio,Escherichia coli [24],32
same,MBC,Escherichia coli [25],1 µg/mL
same,MIC,Escherichia coli [25],0.5 µg/mL
same,Time,Escherichia coli [26],24 h
same,MIC,Escherichia coli [27],1 µg/mL
same,MIC,Escherichia coli [28],1 µg/mL
same,Ratio,Escherichia coli [29],16
same,Activity,Escherichia coli [30],8 µg/mL
same,MIC,Escherichia coli [31],8 µg/mL
same,MBC,Escherichia coli [32],1 µg/mL
same,MIC,Escherichia coli [32],1 µg/mL
same,MBC,Escherichia coli [33],4 µg/mL
same,MIC,Escherichia coli [33],2 µg/mL
same,Time,Escherichia coli [34],24 h
same,Activity,Escherichia coli [35],16 µg/mL
same,MIC,Escherichia coli [36],0.5 µg/mL
same,MIC,Escherichia coli [37],0.25 µg/mL
